Only some compounds are listed: those with a hit (about 3.1% of all), similar ones and a draw of the others.
CFTR F508del cor = CFTR F508del correction in bronchial cells | activity (quench increase), % at 7.58 µM | CFBE cells, YFP halide quenching; stimulated with forskolin plus potentiator P3; % fluorescence drop versus neutral controls | AID 720511 | 0.36% of 350,000 active;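 active = mean added fluorescence quench of at least 8% versus neutral control, with both replicates also reaching 8%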;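 also: cells transiently co-express mutant CFTR-F508del with the halide-sensitive YFP; corrector assay measuring rescue of mutant channel to the surface after 24 h compound exposure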
Ecoli rRNA inh = inhibits bacterial ribosomal RNA function over humanized ribosomes; GFP signal change (wild-type ribosome), % (test concentration not listed); 1.6% of 350,000 active; E. coli WT GFP vs humanized-ribosome RFP mutants, fluorescence, 24 h; stronger effect = lower value; DMSO median 0, no signal -100;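 active = significant combined selectivity score with lowered wild-type GFP, culture density cut under 30%, mutant RFP and density less affected; inactive = any of these conditions unmet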
Env fusion inh = blocks HIV Env-driven cell-cell fusion; 1.1% of 360,000 active; AID 651610; HeLa-JRFL Env/CEM21 cell fusion, luciferase; inhibition, % at 12.3 µM;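 active = mean replicate inhibition score of at least 50 and every replicate individually at or above 50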;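 also: 0% = plate neutral controls and 100% = maraviroc near 300 nM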
Cneo AK release = Cryptococcus neoformans lysis via adenylate kinase release | C. neoformans lysis, adenylate kinase release luminescence, 4 h; normalised: neutral wells 0, clomiphene wells 100 | lysis activity, % at 15 µM | 0.2% of 360,000 active;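 active = mean lysis activity across replicates of at least 80%, whatever share of replicates individually reach that level; inactive = mean lysis activity below 80%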
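Material: C. neoformans cells | Amount: Yeast cell density of 5 × 10^6 cells/mL | Medium: Fresh YPD growth medium | Dosing: Single dose | Times: Static 4 h at 37 °C with compound, 1 h detection | Detection: AK luminescence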
GSIS activator = GLuc luminescence reporter in INS-1E cells, primary screen for activators of glucose-dependent secretion of insulin; AID 743287; 0.61% of 370,000 active; INS-1E GLuc reporter insulin secretion, 2-3 h; activation, % at 16.6 µM;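 active = lowest replicate activation of at least 40%, so every replicate reaches that level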;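 also: 0% = median of neutral control wells and 100% = median of IBMX positive control wells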
miR-122 sensor = blocks miR-122 activity in Huh7 sensor cells | 0.3% of 340,000 active | activation (reporter increase), % at 12.5 µM | Huh7 miR-122 Renilla luciferase sensor, 48 h; neutral wells = 0, positive control = 100 | AID 602342;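 active = mean replicate activation score at least 90 and every replicate individually at or above 90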;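 also: higher luciferase means less miR-122 activity so hits act as miR-122 inhibitors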
Starred values were filed as active, the others as inactive; x = not tested or not shown; ! = not confirmed by another sample; [ ] = another dose, or the depositor's remark.

SMILES	CFTR F508del cor	Ecoli rRNA inh	Env fusion inh	Cneo AK release	GSIS activator	miR-122 sensor
CCOC(=O)C1=C(C)N(C[C@@H]2CC[C@@H](Cc3ccc(-c4ccccc4)cc3)O2)C(=O)NC1c1ccc(Cl)cc1 (some centres undefined)	2	13	48	2	-21	-7
C[C@@H]1CN([C@@H](C)CO)C(=O)Cc2cc(NS(=O)(=O)c3ccc(F)cc3)ccc2O[C@H]1CN(C)S(=O)(=O)c1cn(C)cn1	-1	2	-5[16.7 µM]	-4	-3	1[16.7 µM]
O=C(c1cccs1)N1CCCc2ccccc21	-2	-24*	x	-1	25	-5
Cc1ccc(NCc2nnc(SCC(=O)Nc3ncc(C)s3)n2Cc2ccco2)c(C)c1	x	x	-114	5	156*	-12
C[C@H](CO)N1C[C@H](C)[C@H](CN(C)S(=O)(=O)c2ccccc2)Oc2ccc(NC(=O)Nc3ccc4c(c3)OCO4)cc2CC1=O	1	2	75*[16.7 µM]	x	-17	-2[16.7 µM]
CC(C)CC#Cc1ccc2c(c1)O[C@@H](CN(C)C(=O)Cc1ccncc1)[C@@H](C)CN([C@@H](C)CO)S2(=O)=O	1	3	-10[16.7 µM]	57	-12	-3[16.7 µM]
Cc1ccc(N2C(=O)CC(c3c[nH]c4ccccc34)C2=O)cc1 (centres undefined)	1	-15	-33	x	-20	-5
COc1ccc(CCNC(=O)c2cc(-c3cc(C)cc(C)c3O)n[nH]2)cc1OC	0	-24	0	-3	-37	-3
COc1ccc(OC)c(NC(=O)c2cc3c(Cl)nc4ccccc4c3s2)c1	x	x	8	x	52*	x
CC(C)NC(=O)N(C)C[C@H]1Oc2c(cccc2N(C)C)C(=O)N(C)C[C@@H]1C	x	-2	x	x	18	x
O=C(c1cc(F)ccc1F)C1CCCN(C(=O)CCc2cnccn2)C1 (centres undefined)	3	11	-4	x	11	x
Cc1cc(NC(=O)COC(=O)c2cc([N+](=O)[O-])ccc2N2CCOCC2)ccc1Br	-1	-18*	1	-8	-14	x
O=C(c1ccc(Br)cc1)c1cc([N+](=O)[O-])ccc1N1CCCCC1	x	x	-92	0	x	185*
Cn1c(C(C(=O)NCC2CCCO2)N(CCc2ccccc2)C(=O)Cn2nnc3ccccc32)nc2ccccc21 (centres undefined)	1	-22*	-30	-1	x	-7
O=C(O)Cn1cc(C(=S)N2CCOCC2)c2ccccc21	x	x	-98	0	-9	0
O=C(NN=Cc1cc(Br)c(O)c(Br)c1)c1ccccc1NS(=O)(=O)c1cccs1	0	-25*	0	-4	-10	x
CC(C)NC(=O)Nc1ccc2c(c1)CC(=O)N(C)C[C@H](C)[C@H](CN(C)S(C)(=O)=O)O2	x	1	x	x	-4	x
CCCCc1c(-c2ccccc2OC)ncn1CCc1ccccc1	3	-61	13	x	46*	x
CCc1cccc(NC(=O)Cn2c3[n+](c4ccc(C(F)(F)F)cc42)CCCCC3)c1	0	-45*	-27	x	-23	x
CN1C(=O)c2cc(NC(=O)c3ccc(F)cc3)ccc2OC[C@H]2O[C@H](CC(=O)O)CC[C@@H]21	-2	3	1[16.7 µM]	-14	-2	-4[16.7 µM]
Cc1ccsc1/C=C1\SC(=S)N(CC2CCCO2)C1=O (centres undefined)	2	-9	-26	x	-8	x
Cc1ccc(S(=O)(=O)NCc2ccco2)c(C)c1C	x	x	x	3	x	107*
COc1ccc(S(=O)(=O)Nc2ccc3c(c2)C(=O)N([C@@H](C)CO)C[C@H](C)[C@@H](CN(C)S(=O)(=O)c2c(C)noc2C)OCCCC[C@@H](C)O3)cc1	5	1	-37[16.7 µM]	-1	-13	11[16.7 µM]
COc1ccc(S(=O)(=O)Nc2cccc3ccc(O)cc23)cc1	14*	-28	20	-1	-22	x
CC(C)c1nnc(NC(=O)CSc2nc3ccccc3[nH]2)s1	-4	-28*	-19	0	-7	-6
SMILES	CFTR F508del cor	Ecoli rRNA inh	Env fusion inh	Cneo AK release	GSIS activator	miR-122 sensor
O=C1/C(=C\c2ccc(O)cc2)SC(=S)N1Cc1ccccc1	26*	-48	-3	0	-60	x
C[C@@H]1CN([C@H](C)CO)C(=O)c2cc(N(C)C)ccc2O[C@@H](C)CCCCO[C@@H]1CN(C)C(=O)Nc1ccc2c(c1)OCO2	-3	1	10[16.7 µM]	x	-15	11[16.7 µM]
Cc1cccc(NC(=O)c2n[nH]c([N+](=O)[O-])c2Br)c1C	1	-29*	-131	-2	-55	2
Cc1nc(SCC(=O)Nc2ccc(S(=O)(=O)N3CCOCC3)cc2)c2c(C)c(C)sc2n1	3	7	64*	-20	x	x
O=C(N/N=C/c1cc(Br)ccc1O)c1ccncc1	5	-33	-5	0	1	2
C[C@@H](O)C#Cc1ccc([C@@H]2[C@H]3CN(CC4CC4)CCCCN3[C@H]2CO)cc1	0	-2	x	115*	5	12[16.7 µM]
F[B-](F)(F)COCc1ccccc1C#Cc1ccccc1	2	-14	9	x	98*	x
COc1cc(C(=O)Nc2ccc3ccccc3c2)cc(OC)c1OC	4	-25*	-156	x	2	x
NC(=O)CSc1nc2cc([N+](=O)[O-])ccc2n1-c1cccc(C(F)(F)F)c1	4	-22*	22	-6	x	-4
COc1ccc(NC(=O)c2ccc3[nH]c(C)c(C)c3c2)cc1	-1	-25*	-24	-6	-5	-12
CCCCNC(=O)C[C@@H]1C[C@@]2(C(=O)OCC)CCCC=C2N(CCc2ccc(OC)c(OC)c2)C1=O	-1	-1	-14	x	-25	x
CC(=O)Nc1ccc(NC(=O)C2CCN(S(=O)(=O)c3ccc4c(c3)OCCO4)CC2)cc1	0	15	x	0	8	x
